Data set [1] has as its system SKBR-3 cells. The experiment in a line: Cytotoxicity by MTT assay. Type of data set: cell-based. Conditions: Homo sapiens, SK-BR-3. The method in brief:
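SKBR-3 cells were grown in McCoy's 5A with 10% FBS, penicillin and streptomycin at 37°C under 5% CO2. Test compound was applied over a dose range in a time-dependent MTT assay. Growth inhibition was expressed as a percentage relative to controls, and IC50 was derived from the dose response.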
(In general: Tetrazolium dyes change colour on reduction, which living cells bring about.)

Data set [2] deals with SKBR-3 cells. Kind of data set: Apoptosis study by annexin V FITC. Conditions: SKBR3 cells, 24 hrs, at respective IC50. In kind it is cell-based, human. The essentials:
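SKBR-3 cells seeded at 1×10^5 cells per well in McCoy's medium at 37°C and exposed to test compound for 24 hrs. Cells were then trypsinized, pelleted at 3000 rpm for 3 mins and PBS-washed. They were stained with FITC-annexin V plus propidium iodide, and the apoptotic fraction was quantified by flow cytometry.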

Data set [3] has as its system SKBR-3 cells. Kind of data set: Cell cycle distribution analysis. Type of data set: cell-based, human. Conditions: 24 hrs, at respective IC50. The essentials:
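After 24 hrs of exposure to test compound (SKBR-3 seeded at 1×10^5 cells per well), cells were collected and washed thrice in sterile PBS pH 7.4. They were fixed in chilled 70% ethanol and stained with propidium iodide (20 µg/mL) for 30 mins. DNA content was acquired over 15,000 events per sample, and phase distribution was compared with untreated control.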

Data set [4] deals with MCF-7 cells. Kind of data set: Cell cycle distribution analysis. Type of data set: cell-based, human. Conditions: 24 hrs, at respective IC50.
Data set [5] in a line: Pharmacokinetic study. Type of data set: in vivo, BALB/c mice.
A short description of data set [6]: Cardiac toxicity study. Type of data set: in vivo, female BALB/c mice. Conditions: BALB/c mice. The essentials:
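Female BALB/c mice (~25 g, n=3 per group) received three consecutive IV injections totalling […] DOX, given as free drug or drug-equivalent nanoparticles. Controls were untreated/saline and blank nanoparticles. Weight was recorded every 48 hrs, and […] was taken under light anaesthesia 14 days after the last dose. Hearts were then excised and weighed, and SOD was kit-assayed in heart homogenate (ice-cold PBS, 10 mL/g).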

Data set [7] has as its system SKBR-3 tumor. The experiment in a line: In vivo therapeutic study on tumor-bearing xenograft mice. Set-up: species or system athymic nude mice. Conditions: for average tumor volume: three IV doses of DOX 3 mg/kg on alternate days. The method in brief: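 Athymic nude mice (CAnN.Cg-Foxn, 6 weeks, ~20 g) were inoculated subcutaneously in the left rear flank with 1×10^7 SKBR-3 cells in 200 μL medium. At 100–150 mm3, groups of three received IV saline or test compound, three doses of DOX 3 mg/kg equivalent on alternate days. Tumours were caliper-measured, body weight was monitored, and excised tumours were weighed after sacrifice (mean ± SD, n=3).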

Setting [8] is: BALB/c, mouse, plasma, iv, 10 mg/kg.
The mark [9] stands for this setting: plasma DOX, IV bolus, 10 mg/kg DOX or equivalent, BALB/c mice.

Marks after values point to notes of the source that are not given here.

As a reminder, the IC50 is the point on the concentration scale where inhibition reaches its midpoint. A higher IC50 goes with lower potency. The AUC(0-inf) is total exposure, with the tail of the curve extrapolated. A higher AUC(0-inf) goes with high exposure. As usually defined, the AUC(0-t) is the area under the concentration-time curve up to a stated or last time point. High values mean high exposure, low ones low exposure. What is called Cmax is the peak of the concentration-time curve. The MRT inf is the average time that molecules of a dose stay in the body. One may read the MRT last as the average time that molecules of a dose stay in the body. One may read the Tmax as the time at which the peak concentration occurs. One may read the Vd as the apparent volume that relates the amount in the body to the concentration in plasma or blood. A lower Vd goes with confinement near the circulation. For orientation: clearance means a measure of how efficiently the substance is removed, as volume per time. High values mean efficient removal, low ones inefficient removal. By half-life is commonly meant the time needed for the level to fall by half in the phase considered. Low values mean rapid decline, high ones slow decline. In data set [1], `COc1cccc2c1C(=O)c1c(O)c3c(c(O)c1C2=O)C[C@@](O)(C(=O)CO)C[C@@H]3O[C@H]1C[C@H](N)[C@H](O)[C@H](C)O1` [DOX, (7S, 9S)-7-[(2R, 4S, 5S, 6S)-4-amino-5-hydroxy-6-methyloxan-2-yl]oxy-6,9,11-trihydroxy-9-(2-hydroxyacetyl)-4-methoxy-8,10-dihydro-7H-tetracene-5,12-dione] gave an IC50 of 14.1 µM. In data set [2], this molecule returned an extent of apoptosis of 19.6%. Moreover, the “cell-arrest in S-phase” value in data set [3] came to 22%. Further, in data set [4], the “cell-arrest in S-phase” value is 8%. In data set [5] (setting [8]), this molecule returned an AUC(0-inf) of 2930 ± 205 ng·h/mL, an area under the curve AUC(0-t) of 2880 ± 199 ng·h/mL, a Cmax of 911 ± 50.5 ng/mL and an MRT inf of 18.2 ± 0.86 h. Besides, in data set [5] (setting [8]), the MRT last is 16.2 ± 0.99 h, the Tmax was found to be 15 ± 1.26 min, the Vd is 61.9 ± 4.8 L/kg and the clearance is 56.7 mL/min/kg. This molecule also showed a half-life in data set [5] (setting [8]) of 1070 ± 126 min. Also, in data set [5] (setting [9]), the AUMCinf is 53,296.5±2600 hrs.hrs.ng/mL and the AUMClast is on record as 46,707.8±2202.6 hrs.hrs.ng/mL. Besides, in data set [6] (2 weeks after final dosing), the Heart weight is 0.1420 ± 0.025 g. The LV fractional shortening entry in data set [6] (14 days after last dose) is recorded as “significant decrease”. In data set [6] (hematoxylin and eosin staining), the “histopathology of heart sections” value is “Remarkable changes in degradation in cardiac muscle with vacuolization and edema of the cells”. In data set [6] (heart homogenate, 2 weeks after final dosing), the “% SOD” value is 34.02±4.5^a,b %. Also, the “Average tumor weights of the excised tumors” value in data set [7] (at the terminal experiment, SKBR-3 tumor, three IV doses of DOX 3 mg/kg) is 0.424 ± 0.06 g. This molecule had an average tumor volume in data set [7] (day 15, SKBR-3 tumor) of 500 mm^3. The average tumor volume in data set [7] (day 25, SKBR-3 tumor) worked out at 1790 mm^3.

The record behind these values is PMC6790403 (International Journal of Nanomedicine, 2019).
